These results are taken from ChEMBL document CHEMBL4007477, “Novel 2-phenyl-4,5,6,7-tetrahydro[b]benzothiophene analogues as selective COX-2 inhibitors: Design, synthesis, anti-inflammatory evaluation, and molecular docking studies” (Bioorg Med Chem Lett, 2017).

The target of series [1] is T1, COX1 (Prostaglandin G/H synthase 1) (Ovis aries, UniProt P05979).
T1 sequence (P05979 whole entry): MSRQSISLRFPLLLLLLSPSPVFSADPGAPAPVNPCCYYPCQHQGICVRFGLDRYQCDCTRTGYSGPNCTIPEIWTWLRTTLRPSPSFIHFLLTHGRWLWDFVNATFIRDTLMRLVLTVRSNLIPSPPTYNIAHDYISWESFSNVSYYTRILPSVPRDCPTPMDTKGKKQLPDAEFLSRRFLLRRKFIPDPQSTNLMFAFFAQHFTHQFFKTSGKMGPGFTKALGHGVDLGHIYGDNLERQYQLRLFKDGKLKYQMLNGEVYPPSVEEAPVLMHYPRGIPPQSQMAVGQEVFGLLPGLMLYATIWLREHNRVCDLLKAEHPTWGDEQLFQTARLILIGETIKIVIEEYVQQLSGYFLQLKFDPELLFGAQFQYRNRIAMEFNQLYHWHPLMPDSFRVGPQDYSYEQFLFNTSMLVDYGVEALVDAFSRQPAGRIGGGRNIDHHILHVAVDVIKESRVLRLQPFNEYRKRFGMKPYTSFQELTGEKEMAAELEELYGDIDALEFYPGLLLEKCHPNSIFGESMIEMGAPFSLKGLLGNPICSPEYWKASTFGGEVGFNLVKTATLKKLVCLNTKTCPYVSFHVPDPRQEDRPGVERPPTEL
The series is described as follows: Inhibition of ovine COX1 at 60 uM using arachidonic acid as substrate preincubated for 5 mins followed by substrate addition measured after 2 mins by ADHP probe-based fluorescence assay relative to control. Particulars: sheep, ovine COX1 enzyme.

The target in series [2] is T2, Prostaglandin G/H synthase 2 (Homo sapiens) (UniProt P35354).
T2 sequence (whole entry): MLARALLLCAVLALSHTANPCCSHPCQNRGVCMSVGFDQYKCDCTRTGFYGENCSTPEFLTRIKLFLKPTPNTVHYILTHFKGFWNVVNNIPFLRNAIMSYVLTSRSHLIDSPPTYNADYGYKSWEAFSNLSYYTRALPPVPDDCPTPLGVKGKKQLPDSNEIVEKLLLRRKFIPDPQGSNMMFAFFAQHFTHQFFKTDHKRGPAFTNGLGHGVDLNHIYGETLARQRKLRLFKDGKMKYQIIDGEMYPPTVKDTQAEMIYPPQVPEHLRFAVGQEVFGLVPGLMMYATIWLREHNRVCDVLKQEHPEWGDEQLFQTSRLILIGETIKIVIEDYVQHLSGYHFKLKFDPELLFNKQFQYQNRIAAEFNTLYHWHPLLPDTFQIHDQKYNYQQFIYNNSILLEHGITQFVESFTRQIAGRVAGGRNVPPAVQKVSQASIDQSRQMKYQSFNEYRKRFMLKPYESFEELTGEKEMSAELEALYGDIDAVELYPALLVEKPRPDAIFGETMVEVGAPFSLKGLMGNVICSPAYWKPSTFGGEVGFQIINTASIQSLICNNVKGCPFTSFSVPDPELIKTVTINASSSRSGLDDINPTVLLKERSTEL
Conditions: at 60 µM.

The test system of series [3] is Rattus norvegicus. In words: Antiinflammatory activity in carrageenan-induced Wistar rat paw edema model assessed as rise in paw volume at 150 ug/kg administered 1 hr followed by carrageenan challenge measured at 30 mins by plethysmometer (reference value: 49.5%). It is filed as functional. A general note: In the carrageenan paw model, swelling and tenderness develop within hours.

Series [4] concerns Rattus norvegicus. In words: Antiinflammatory activity in carrageenan-induced Wistar rat paw edema model assessed as rise in paw volume at 150 ug/kg administered 1 hr followed by carrageenan challenge measured at 60 mins by plethysmometer (reference value: 52.8%). It counts as functional.
Series [5] deals with Rattus norvegicus. In words: Antiinflammatory activity in carrageenan-induced Wistar rat paw edema model assessed as rise in paw volume at 150 ug/kg administered 1 hr followed by carrageenan challenge measured at 180 mins by plethysmometer (reference value: 60.1%). It counts as functional.
Series [6] has as its system Rattus norvegicus. In words: Antiinflammatory activity in carrageenan-induced Wistar rat paw edema model assessed as rise in paw volume at 150 ug/kg administered 1 hr followed by carrageenan challenge measured at 360 mins by plethysmometer (reference value: 49.3%). It is filed as functional.
Series [7] concerns the target T3, Prostaglandin G/H synthase 2 (Homo sapiens, UniProt P35354).
T3 sequence (P35354 whole entry): T2 sequence (whole entry)
The series is described as follows: Inhibition of human recombinant COX2 using arachidonic acid as substrate preincubated for 5 mins followed by substrate addition measured after 2 mins by ADHP probe-based fluorescence assay.

The nature of series [8]: Cytotoxicity against mouse RAW264.7 cells assessed as cell viability at 80 uM after 24 hrs by MTT assay relative to control. Particulars: read-out: Activity. It counts as cell-based. In short, it runs like this: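 MTT viability in RAW 264.7 cells after 24 h exposure to 5, 10, 20, 40, 80 and 160 µM compound.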
(In general: Tetrazolium dyes change colour on reduction, which living cells bring about.)

Series [9] concerns the target T4, Prostaglandin G/H synthase 1 (Ovis aries, UniProt P05979).
T4 sequence (P05979 whole entry): T1 sequence (P05979 whole entry)
In words: Inhibition of ovine COX1 using arachidonic acid as substrate preincubated for 5 mins followed by substrate addition measured after 2 mins by ADHP probe-based fluorescence assay.

Series [10] can be described thus: Selectivity index, ratio of IC50 for ovine COX1 to IC50 for human recombinant COX2. In short, it runs like this: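 Selectivity index computed as COX-1 IC₅₀ / COX-2 IC₅₀, using ovine COX-1 and human recombinant COX-2. Each IC₅₀ is a mean of two determinations.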

For orientation: inhibition means the percentage by which the read-out fell short of the control. Lower therefore signals little suppression. A word on the IC50: it is the midpoint of a concentration-inhibition curve.

The structures appear in SMILES notation.

In turn, `Cc1ccc(OC(=O)c2c(-c3ccccc3)sc3c2CCCC3)cc1` had an inhibition at 2 min, 60 µM in series [1] of 64%. Also, the inhibition in series [2] amounted to 47.2%.
The corresponding values for `COc1ccc(OC(=O)c2c(-c3ccccc3)sc3c2CCCC3)cc1` are 10.7% and 41%.
For `CC(C)(C)c1ccc(OC(=O)c2c(-c3ccccc3)sc3c2CCCC3)cc1`, the inhibition at 2 min, 60 µM in series [1] was found to be 8.1%. For the same compound, in series [2], the inhibition came out at 3.1%.
With `Nc1ccc(OC(=O)c2c(-c3ccccc3)sc3c2CCCC3)cc1`, the Activity with Rattus norvegicus [3] came out at 29%; in the series with Rattus norvegicus [4], 33.1%; in the series with Rattus norvegicus [5] it was 44.9%; in the series on Rattus norvegicus [6] it was 39.9%. The compound further displayed an inhibition at 2 min, 60 µM in [1] of 88.3%. Also, the inhibition in [2] amounted to 32.3%.
Consider `CC(=O)Nc1ccc(OC(=O)c2c(-c3ccccc3)sc3c2CCCC3)cc1`, for which the IC50 in series [7] stood at 1.4 µM; in [9] it was 68.8 µM. Further, the viability at 24 h, 80 µM in [8] stood at 41.3%. Moreover, the Activity in the series with Rattus norvegicus [3] was 10.6%; in the series on Rattus norvegicus [4], 30.2%; in the series on Rattus norvegicus [5], 27%; with Rattus norvegicus [6] it was 37%. For the same compound, the Ratio IC50 in [10] turned out to be 48.8. In [1], this compound came in with an inhibition at 2 min, 60 µM of 36.8%. Besides, the inhibition in series [2] was determined as 75.7%.
In series [1], `O=C(Oc1ccc(Br)cc1)c1c(-c2ccccc2)sc2c1CCCC2` registered an inhibition at 2 min, 60 µM of 35.5%. In addition, in [2], the inhibition amounted to 18.5%.
In series [1], `O=C(Oc1ccc(Cl)cc1)c1c(-c2ccccc2)sc2c1CCCC2` showed an inhibition at 2 min, 60 µM of 72.4%. In series [2], the inhibition came out at 36.8%.
Regarding `N#Cc1ccc(OC(=O)c2c(-c3ccccc3)sc3c2CCCC3)cc1`, the Activity stood at 13.6% in the series with Rattus norvegicus [3], 22% in the series with Rattus norvegicus [4], 21.4% in the series with Rattus norvegicus [5] and 28.5% in the series with Rattus norvegicus [6]. In addition, the inhibition at 2 min, 60 µM in [1] was 76%. The inhibition in [2] was determined as 83.7%.
Compound `NC(=O)Cc1ccc(OC(=O)c2c(-c3ccccc3)sc3c2CCCC3)cc1` registered an inhibition at 2 min, 60 µM in series [1] of 1.43%. In series [2], this compound registered an inhibition of 38.3%.
`COC(=O)c1ccc(OC(=O)c2c(-c3ccccc3)sc3c2CCCC3)cc1` returned an inhibition at 2 min, 60 µM in series [1] of 68.9%. This compound also showed an inhibition in series [2] of 56.5%.
With `CC(=O)c1ccc(OC(=O)c2c(-c3ccccc3)sc3c2CCCC3)cc1`, the Activity was 24.7% in the series with Rattus norvegicus [3], 37.1% in the series on Rattus norvegicus [4], 55.2% in the series on Rattus norvegicus [5] and 54.2% in the series with Rattus norvegicus [6]. Further, in [1], the inhibition at 2 min, 60 µM was 10.3%. For the same compound, the inhibition in [2] came to 8.04%.
`NS(=O)(=O)c1ccc(OC(=O)c2c(-c3ccccc3)sc3c2CCCC3)cc1`: the 50% inhibitory concentration (IC50) in series [7] was determined as 0.67 µM; in series [9], 37 µM. Moreover, the viability at 24 h, 80 µM in series [8] was found to be 83.7%. The Activity with Rattus norvegicus [3] is given as 21.4%; in the series on Rattus norvegicus [4], 21.6%; with Rattus norvegicus [5], 21.1%; with Rattus norvegicus [6] it was 31.3%. Further, the Ratio IC50 in [10] was determined as 54.7. The same compound gave an inhibition at 2 min, 60 µM in series [1] of 69.3%. The compound further came in with an inhibition in series [2] of 89.4%.
In [1], `O=C(Oc1ccc([N+](=O)[O-])cc1)c1c(-c2ccccc2)sc2c1CCCC2` returned an inhibition at 2 min, 60 µM of 19.3%. Further, the inhibition in [2] came out at 16.5%.
Take `Cc1ccc(-c2cc(C(F)(F)F)nn2-c2ccc(S(N)(=O)=O)cc2)cc1` [CELECOXIB]: the viability at 24 h, 80 µM in series [8] was 33.9%. Moreover, the Activity in the series with Rattus norvegicus [3] turned out to be 5.8%; with Rattus norvegicus [4], 16.2%; in the series with Rattus norvegicus [5], 19.7%; with Rattus norvegicus [6], 26.6%.
For `O=Cc1ccc(OC(=O)c2c(-c3ccccc3)sc3c2CCCC3)cc1`, the inhibition at 2 min, 60 µM in series [1] turned out to be 11.6%. For the same compound, the inhibition in series [2] came out at 10.7%.
With `COC(=O)Cc1ccc(OC(=O)c2c(-c3ccccc3)sc3c2CCCC3)cc1`, in series [1], the inhibition at 2 min, 60 µM worked out at 7.81%. Further, the inhibition in [2] was 15%.
For the compound `O=C(Oc1ccccc1)c1c(-c2ccccc2)sc2c1CCCC2`, the IC50 turned out to be 0.33 µM in series [7] and 61.2 µM in series [9]. The viability at 24 h, 80 µM in series [8] came out at 50.8%. Besides, the Activity came out at 10.6% in the series on Rattus norvegicus [3], 30.2% with Rattus norvegicus [4], 27% in the series with Rattus norvegicus [5] and 37% in the series on Rattus norvegicus [6]. In series [10], the Ratio IC50 was determined as 184. Besides, in series [1], the inhibition at 2 min, 60 µM stood at 47.1%. This compound also came in with an inhibition in series [2] of 97.6%.
For the compound `CC(=O)c1cccc(OC(=O)c2c(-c3ccccc3)sc3c2CCCC3)c1`, the IC50 in series [7] stood at 0.31 µM; in [9], 29.6 µM. Moreover, the viability at 24 h, 80 µM in series [8] is 64.5%. For the same compound, the Activity with Rattus norvegicus [3] came out at 28.9%; in the series with Rattus norvegicus [4], 30.8%; with Rattus norvegicus [5], 30.5%; in the series on Rattus norvegicus [6], 30.3%. In addition, the Ratio IC50 in series [10] was found to be 92.7. The same compound showed an inhibition at 2 min, 60 µM in series [1] of 73.5%. Moreover, in series [2], the inhibition was found to be 93.5%.
